The source of these data is ChEMBL document CHEMBL3526089, “Selective mechanism-based inactivation of CYP3A4 by CYP3cide (PF-04981517) and its utility as an in vitro tool for delineating the relative roles of CYP3A4 versus CYP3A5 in the metabolism of drugs” (Drug Metab Dispos, 2012).

One may read the inhibition as the change of the read-out against control, counted positive when it falls. The term pKi denotes the negative decadic logarithm of the Ki, by convention in mol/L. As usually defined, the pIC50 is the negative decadic logarithm of the IC50, by convention in mol/L. Low values mean a high IC50, high ones a low IC50.

The structures appear in SMILES notation. pIC50, pKi: −log10 of the molar value.

Type in all cases: ADME
Series [1] addresses CYP2D6 (Homo sapiens, UniProt P10635). Nature of the series: Time dependent inhibition of human CYP2D6 dextromethorphan O-demethylase activity assessed as decrease in enzyme activity at 100 uM preincubated for 30 mins by IC25-shift assay. Particulars: probe dextromethorphan (O-demethylation). In outline: (§1)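 IC25-shift assay. Pooled HLMs or recombinant CYP3A4/3A5/3A7 were preincubated 30 min at 37°C with CYP3cide, with or without NADPH (1.3 mM) (N=2). Mixture diluted 10-fold into probe substrate (~KM) at 37°C. Metabolites analysed by LC/MS/MS. Readout: % decrease in activity vs control.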

Series [2] concerns the target CYP3A4 (Homo sapiens, UniProt P08684). Nature of the series: Time dependent inhibition of midazolam 1'-hydroxylase activity of human recombinant CYP3A4 harboring human P450 oxidoreductase and b5 assessed as decrease in enzyme activity at 0.050 uM preincubated for 30 mins by IC25-shift assay. Conditions: recombinant CYP3A4 with human P450 oxidoreductase and b5, probe midazolam (1'-hydroxylation). In outline:
as §1

In series [3] the target is CYP3A5 (Homo sapiens, UniProt P20815). The series can be described thus: Time dependent inhibition of midazolam 1'-hydroxylase activity of human recombinant CYP3A5 harboring human P450 oxidoreductase and b5 assessed as decrease in enzyme activity at 2 uM preincubated for 30 mins by IC25-shift assay. Conditions: recombinant CYP3A5 with human P450 oxidoreductase and b5, probe midazolam (1'-hydroxylation). In outline:
as §1

In series [4] the target is CYP3A7 (Homo sapiens, UniProt P24462). Nature of the series: Time dependent inhibition of midazolam 1'-hydroxylase activity of human recombinant CYP3A7 harboring human P450 oxidoreductase and b5 assessed as decrease in enzyme activity at 100 uM preincubated for 30 mins by IC25-shift assay. Conditions: recombinant CYP3A7 with human P450 oxidoreductase and b5, probe midazolam (1'-hydroxylation). In outline:
as §1

The target of series [5] is T1, Cytochrome P450 3A4 (Homo sapiens, UniProt P08684). Nature of the series: Inhibition of midazolam 1'-hydroxylase activity of human recombinant CYP3A4 harboring human P450 oxidoreductase and b5 assessed as decrease in enzyme activity preincubated for 30 mins by LC-MS/MS analysis. In outline: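 Recombinant CYP3A4 with POR and cytochrome b5 was preincubated with inhibitor at 0.050 µM, with or without NADPH (1.3 mM), for 30 min at 37°C (N=2). The mixture was then diluted 10-fold into the probe substrate (about KM) at 37°C and analysed for metabolite. Results are percent decrease in activity versus control.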

Series [6] concerns the target Cytochrome P450 2B6 (Homo sapiens, UniProt P20813). Nature of the series: Reversible inhibition of human CYP2B6 bupropion hydroxylase activity. In outline: (§2)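 Reversible IC50 with pooled HLM or recombinant CYP3A7 (with POR and b5), protein 0.010–0.10 mg/ml depending on isoform. Probe substrate at its experimentally derived KM. Metabolite formation measured by LC/MS/MS. IC50 determinations run in duplicate.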

In series [7] the target is Cytochrome P450 2C8 (Homo sapiens, UniProt P10632). The series can be described thus: Reversible inhibition of human CYP2C8 paclitaxel 6alpha-hydroxylase activity. In outline:
as §2

The target of series [8] is Cytochrome P450 2C9 (Homo sapiens, UniProt P11712). The series can be described thus: Reversible inhibition of human CYP2C9 diclofenac 4'-hydroxylase activity. In outline:
as §2

In series [9] the target is Cytochrome P450 2D6 (Homo sapiens, UniProt P10635). The series can be described thus: Reversible inhibition of human CYP2D6 dextromethorphan O-demethylase activity.
The target in series [10] is CYP2B6 (Homo sapiens, UniProt P20813). Nature of the series: Time dependent inhibition of human CYP2B6 bupropion hydroxylase activity assessed as decrease in enzyme activity at 100 uM preincubated for 30 mins by IC25-shift assay. Conditions: probe bupropion (hydroxylation). In outline:
as §1

Series [11] deals with T2, Cytochrome P450 3A5 (Homo sapiens, UniProt P20815). Nature of the series: Inhibition of testosterone 6beta-hydroxylase activity of human recombinant CYP3A5 in presence of human P450 oxidoreductase and b5 assessed as decrease in enzyme activity preincubated for 30 mins by LC-MS/MS analysis. In outline: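 rCYP3A5 with POR and b5 (0.010 mg/ml for midazolam, 0.020 mg/ml for testosterone) preincubated 30 min at 37°C with 2 µM inhibitor, ±NADPH (1.3 mM), N=2. Mixture then diluted 10-fold into probe substrate at ~KM at 37°C. Activity expressed as percent of control remaining, reported as decrease in activity.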

Series [12] addresses T1, Cytochrome P450 3A4. The series can be described thus: Drug metabolism assessed as human recombinant CYP3A4 in presence of human P450 oxidoreductase and b5-mediated 1-((3S)-1-(1-methyl-3-(1-methyl-5-p-tolyl-1H-pyrazol-4-yl)-1H-pyrazolo[3,4-d]pyrimidin-4-yl)pyrrolidin-3-yl)-2,3,4,5-tetrahydropyridinium formation at 10 uM by HPLC-MS analysis in presence of NADPH. Conditions: recombinant enzyme. In outline:
(§3)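 Recombinant CYP3A4 or CYP3A5 (50 pmol/ml final) added, without preincubation, to 10 µM CYP3cide with NADPH (final 1 mM) in 100 mM phosphate pH 7.4. Trapping incubations also held 200 µM KCN or 5 mM GSH (final). Incubated 1 h at 37°C, quenched with acetonitrile, dried, reconstituted. Metabolites analysed by LC/Orbitrap ESI-MS.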

Series [13] addresses T2, Cytochrome P450 3A5. The series can be described thus: Drug metabolism assessed as human recombinant CYP3A5 in presence of human P450 oxidoreductase and b5-mediated (4-(1-methyl-4-((S)-3-(piperidin-1-yl)pyrrolidin-1-yl)-1H-pyrazolo[3,4-d]pyrimidin-3-yl)-5-p-tolyl-1H-pyrazol-1-yl)methanol formation at 10 uM by HPLC-MS analysis in presence of NADPH. Conditions: recombinant enzyme. In outline: as §3

Series [14] deals with T2, Cytochrome P450 3A5. The series can be described thus: Drug metabolism assessed as human recombinant CYP3A5 in presence of human P450 oxidoreductase and b5-mediated 1-((3S)-1-(1-methyl-3-(1-methyl-5-p-tolyl-1H-pyrazol-4-yl)-1H-pyrazolo[3,4-d]pyrimidin-4-yl)pyrrolidin-3-yl)-2,3,4,5-tetrahydropyridinium formation at 10 uM by HPLC-MS analysis in presence of KCN and NADPH. Particulars: recombinant enzyme. In outline:
as §3

Series [15] has as its system CYP3A5*1/*1. The series can be described thus: Inhibition of CYP3A5*1/*1 in human liver microsomes assessed as midazolam 1'-hydroxylase activity at 0.56 uM after 10 mins. Particulars: liver microsomes (CYP3A5*1/*1 genotype), probe midazolam (1'-hydroxylation). In outline: (§4)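 Genotyped individual HLMs (0.1 mg/ml) preincubated at 37°C with CYP3cide (0–1.3 μM; 10 min in the two-donor study, 5 min in the 30-donor study), with or without 1.3 mM NADPH (N=3). Mixture diluted 20-fold into 23 μM midazolam for 6 min. 1'-OH-midazolam measured. Readout: % of vehicle/no-NADPH control activity.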
On the technique in general: Microsomes from liver hold many membrane-bound enzymes, among them those of drug oxidation.

Series [16] concerns CYP3A5*1/*3. The series can be described thus: Time dependent inhibition of CYP3A5*1/*3 in human liver microsomes assessed as midazolam 1'-hydroxylase activity at 0.56 uM after 10 mins by dilution method. Conditions: human liver microsomes (CYP3A5*1/*3 genotype), probe midazolam (1'-hydroxylation).
Series [17] concerns CYP3A5*3/*3. Nature of the series: Time dependent inhibition of CYP3A5*3/*3 in human liver microsomes assessed as midazolam 1'-hydroxylase activity at 0.56 uM after 10 mins by dilution method. Particulars: human liver microsomes (CYP3A5*3/*3 genotype), probe midazolam (1'-hydroxylation). In outline: as §4

T2 sequence (P20815 whole entry): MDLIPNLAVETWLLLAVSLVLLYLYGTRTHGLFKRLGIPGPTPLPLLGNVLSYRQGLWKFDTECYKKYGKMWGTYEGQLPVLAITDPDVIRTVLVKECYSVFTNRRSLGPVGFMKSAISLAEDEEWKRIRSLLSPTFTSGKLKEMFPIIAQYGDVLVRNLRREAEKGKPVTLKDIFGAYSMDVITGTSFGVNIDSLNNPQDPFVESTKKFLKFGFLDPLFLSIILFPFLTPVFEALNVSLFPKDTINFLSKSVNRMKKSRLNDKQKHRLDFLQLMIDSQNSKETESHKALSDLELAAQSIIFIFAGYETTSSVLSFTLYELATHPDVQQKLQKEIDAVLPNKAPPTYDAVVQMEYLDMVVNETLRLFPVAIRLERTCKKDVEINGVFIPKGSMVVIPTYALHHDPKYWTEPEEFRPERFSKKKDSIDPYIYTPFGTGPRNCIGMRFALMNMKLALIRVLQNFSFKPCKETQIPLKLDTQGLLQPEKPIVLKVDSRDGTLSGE
T1 sequence (P08684 whole entry): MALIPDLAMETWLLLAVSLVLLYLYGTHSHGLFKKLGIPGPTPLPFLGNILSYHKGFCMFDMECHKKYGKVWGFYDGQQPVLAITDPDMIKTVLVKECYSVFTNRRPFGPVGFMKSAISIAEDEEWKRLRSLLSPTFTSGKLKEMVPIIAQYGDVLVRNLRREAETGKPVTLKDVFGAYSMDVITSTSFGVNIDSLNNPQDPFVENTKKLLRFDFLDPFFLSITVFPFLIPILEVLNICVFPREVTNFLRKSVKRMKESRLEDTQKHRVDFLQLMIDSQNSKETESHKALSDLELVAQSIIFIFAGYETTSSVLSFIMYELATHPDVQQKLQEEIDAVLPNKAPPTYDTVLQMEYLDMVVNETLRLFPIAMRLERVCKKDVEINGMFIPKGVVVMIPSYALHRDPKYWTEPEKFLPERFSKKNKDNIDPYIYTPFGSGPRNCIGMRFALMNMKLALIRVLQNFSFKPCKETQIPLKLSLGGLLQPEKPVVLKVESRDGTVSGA
Sequence of Cytochrome P450 2C8 (P10632 whole entry): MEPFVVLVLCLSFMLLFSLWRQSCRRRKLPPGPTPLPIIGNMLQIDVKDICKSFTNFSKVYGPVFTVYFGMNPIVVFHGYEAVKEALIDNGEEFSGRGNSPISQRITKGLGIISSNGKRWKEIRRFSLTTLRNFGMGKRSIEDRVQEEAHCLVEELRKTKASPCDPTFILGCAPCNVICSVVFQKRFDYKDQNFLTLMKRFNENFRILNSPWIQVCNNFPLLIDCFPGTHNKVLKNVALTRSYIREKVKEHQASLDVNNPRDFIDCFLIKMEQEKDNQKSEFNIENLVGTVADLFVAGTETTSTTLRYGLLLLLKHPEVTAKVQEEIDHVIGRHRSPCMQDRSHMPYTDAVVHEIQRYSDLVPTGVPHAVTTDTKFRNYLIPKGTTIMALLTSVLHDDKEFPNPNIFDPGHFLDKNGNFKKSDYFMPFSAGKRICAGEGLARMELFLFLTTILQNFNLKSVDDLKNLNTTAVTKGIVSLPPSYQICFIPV
Sequence of CYP3A7 (P24462 whole entry): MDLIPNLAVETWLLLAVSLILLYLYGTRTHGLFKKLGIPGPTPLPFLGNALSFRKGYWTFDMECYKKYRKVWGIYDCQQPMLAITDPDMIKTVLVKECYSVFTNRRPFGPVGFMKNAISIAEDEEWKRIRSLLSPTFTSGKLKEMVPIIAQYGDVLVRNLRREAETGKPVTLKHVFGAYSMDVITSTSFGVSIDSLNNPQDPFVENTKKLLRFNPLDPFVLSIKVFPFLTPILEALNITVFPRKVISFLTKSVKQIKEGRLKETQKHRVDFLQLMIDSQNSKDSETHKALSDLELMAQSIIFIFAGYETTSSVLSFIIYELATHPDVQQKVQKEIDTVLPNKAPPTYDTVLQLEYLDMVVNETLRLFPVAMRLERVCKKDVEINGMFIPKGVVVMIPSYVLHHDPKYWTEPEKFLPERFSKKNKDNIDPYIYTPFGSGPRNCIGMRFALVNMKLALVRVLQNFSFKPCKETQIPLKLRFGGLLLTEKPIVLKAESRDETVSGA
Sequence of CYP3A5 (P20815 whole entry): as the sequence (P20815 whole entry) above
Sequence of Cytochrome P450 2C9 (P11712 whole entry): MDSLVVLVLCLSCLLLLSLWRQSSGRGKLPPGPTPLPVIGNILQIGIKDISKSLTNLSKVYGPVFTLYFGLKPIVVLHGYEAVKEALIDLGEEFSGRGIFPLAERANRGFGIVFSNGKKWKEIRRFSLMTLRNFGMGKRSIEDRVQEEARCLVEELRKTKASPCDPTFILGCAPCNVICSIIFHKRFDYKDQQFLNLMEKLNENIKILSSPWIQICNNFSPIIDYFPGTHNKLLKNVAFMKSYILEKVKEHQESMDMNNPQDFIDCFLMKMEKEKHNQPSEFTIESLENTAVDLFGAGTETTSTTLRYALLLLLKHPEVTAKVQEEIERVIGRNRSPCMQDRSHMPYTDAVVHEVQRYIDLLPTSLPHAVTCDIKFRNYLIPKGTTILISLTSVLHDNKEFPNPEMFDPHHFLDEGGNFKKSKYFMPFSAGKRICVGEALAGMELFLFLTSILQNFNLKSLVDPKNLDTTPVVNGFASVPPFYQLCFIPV
Sequence of CYP2D6 (P10635 whole entry): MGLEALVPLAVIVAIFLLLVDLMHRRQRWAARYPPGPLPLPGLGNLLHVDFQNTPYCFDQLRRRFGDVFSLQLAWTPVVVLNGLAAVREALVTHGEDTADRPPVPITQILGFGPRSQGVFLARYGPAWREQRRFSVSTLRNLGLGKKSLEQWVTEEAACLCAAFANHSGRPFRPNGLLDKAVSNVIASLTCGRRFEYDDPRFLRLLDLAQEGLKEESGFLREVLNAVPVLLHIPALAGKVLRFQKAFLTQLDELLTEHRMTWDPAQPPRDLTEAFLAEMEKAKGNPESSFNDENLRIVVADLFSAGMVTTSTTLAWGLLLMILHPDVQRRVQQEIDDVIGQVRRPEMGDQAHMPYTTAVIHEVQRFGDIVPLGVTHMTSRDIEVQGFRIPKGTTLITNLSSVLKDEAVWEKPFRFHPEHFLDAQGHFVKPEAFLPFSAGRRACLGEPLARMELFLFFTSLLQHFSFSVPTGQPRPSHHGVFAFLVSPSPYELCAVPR
Sequence of Cytochrome P450 2D6 (P10635 whole entry): as above
Sequence of CYP2B6 (P20813 whole entry): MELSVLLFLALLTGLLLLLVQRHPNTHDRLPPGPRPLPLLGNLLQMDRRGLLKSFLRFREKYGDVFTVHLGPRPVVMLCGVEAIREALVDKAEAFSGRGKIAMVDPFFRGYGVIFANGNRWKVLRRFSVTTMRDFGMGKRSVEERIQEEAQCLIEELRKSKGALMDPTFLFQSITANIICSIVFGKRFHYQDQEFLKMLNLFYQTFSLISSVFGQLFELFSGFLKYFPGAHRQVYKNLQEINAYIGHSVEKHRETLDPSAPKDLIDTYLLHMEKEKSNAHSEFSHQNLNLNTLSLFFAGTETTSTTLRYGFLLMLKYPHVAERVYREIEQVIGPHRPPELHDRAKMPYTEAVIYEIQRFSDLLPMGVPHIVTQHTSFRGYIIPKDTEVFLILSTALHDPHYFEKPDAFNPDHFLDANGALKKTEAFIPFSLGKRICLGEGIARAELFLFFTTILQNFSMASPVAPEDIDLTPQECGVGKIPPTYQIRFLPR
Sequence of Cytochrome P450 2B6 (P20813 whole entry, canonical isoform): as the sequence (P20813 whole entry) above
Sequence of CYP3A4 (P08684 whole entry): as the sequence (P08684 whole entry) above

For the compound `Cc1ccc(-c2c(-c3nn(C)c4ncnc(N5CC[C@H](N6CCCCC6)C5)c34)cnn2C)cc1`, the values for the inhibition at 30 min, 100 µM in series [1], in series [4] and in series [10] were 6%, 15% and 2.4%, respectively. Besides, in series [2], the inhibition at 30 min, 0.05 µM came to 87%. Further, the inhibition at 30 min, 2 µM in series [3] worked out at 61%. Further, the pKi was 6.92 in series [5] and 5.92 in series [11]. Besides, the negative-log IC50 (pIC50) is 4.06 in [6], 4.11 in series [7], less than 4.00 in [8] and 4.15 in series [9]. Moreover, the Drug metabolism entry in series [12], in series [13] and in series [14] was “metabolite_detected” in each case. Moreover, the figures for the inhibition at 10 min, 0.56 µM in series [15], in [16] and in series [17] were 23%, 0.4% and 0.4%, respectively.
